In paper PMC5969509 (Chemical Science, 2018):
Like-named read-outs stand apart in the source and are kept apart here. Positions of bridges follow the written chain, without caps; N, C: chain ends. Non-standard residues stand in square brackets, D forms with d. Residues, ends and D or L forms follow the SMILES beside them.

How the values were obtained:
[1] = biological target: catalytic domain of PHD2 (residues 181–426, tPHD2) with N-terminal His-tag and C-terminal biotinylation (tPHD2_(HisBio)) (human) (UniProt Q9GZT9); assay: BLI
[2] = biological target: catalytic domain of PHD2 (residues 181–426, tPHD2) with N-terminal His-tag and C-terminal biotinylation (tPHD2_(HisBio)) (human) (UniProt Q9GZT9); assay: BLI; remark: listed apart in the source
[3] = tested on: KDM4A; assay: Biolayer interferometry, binding to KDM4A; set-up: species or system human; settings: BLI, 3-fold dilution series
Procedure, shortened: (§1)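 Recombinant protein (tPHD2HisBio or KDM4A) was expressed in E. coli BL21 (DE3) and loaded onto biosensors. Binding was measured by biolayer interferometry as cycles of association and dissociation across a dilution series of test peptide. A DMSO-only sensor included in each run was subtracted to correct for drift, and the traces were fitted globally.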

[4] = biological target: tPHD2HisBio (catalytic domain of PHD2, residues 181-426) (Homo sapiens, UniProt Q9GZT9); assay: Biolayer interferometry, tPHD2HisBio immobilised via C-terminal biotin; format: binding
Procedure, shortened: as §1

[5] = biological target: tPHD2 (Homo sapiens, UniProt Q9GZT9); assay: Biolayer interferometry, tPHD2 immobilised via N-terminal His-tag; format: binding; settings: BLI; tPHD2 denatured chemically or thermally
[6] = tested on: PHD1; assay: 3CBt capture; format: binding, human; settings: protein 10 µM, 3CBt 26 µM, Coomassie SDS-PAGE
[7] = tested on: PHD2; assay: 3CBt capture; format: binding, human
[8] = tested on: PHD2:HIF1-α complex; assay: 3CBt capture of PHD:HIF1-α complex from RCC4 cell lysates; format: binding; settings: RCC4 cells in hypoxia, 3CBt 52 µM, western blot
[9] = tested on: PHD3; assay: 3CBt capture; format: binding, human; settings: 3CBt 26 µM

Sequence of tPHD2HisBio (catalytic domain of PHD2, residues 181-426) (Q9GZT9 181-426): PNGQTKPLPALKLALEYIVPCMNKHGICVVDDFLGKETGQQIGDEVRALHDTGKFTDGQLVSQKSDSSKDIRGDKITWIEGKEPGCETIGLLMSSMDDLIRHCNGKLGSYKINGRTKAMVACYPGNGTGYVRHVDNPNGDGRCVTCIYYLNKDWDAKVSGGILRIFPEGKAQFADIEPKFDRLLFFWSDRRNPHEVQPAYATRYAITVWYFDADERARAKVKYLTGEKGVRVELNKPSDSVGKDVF
Sequence of catalytic domain of PHD2 (residues 181–426, tPHD2) with N-terminal His-tag and C-terminal biotinylation (tPHD2_(HisBio)) (human) (Q9GZT9 181-426): as above
Sequence of tPHD2 (Q9GZT9 181-426): as above

C-terminal oxygen dependent domain (CODD), a fragment peptide of HIF1-α
Kd [1]: 5.2 µM | Kd [2]: 6.3 µM

CC(C)C[C@@H]1NC(=O)[C@H](Cc2c[nH]c3ccccc23)NC(=O)[C@H](C(C)C)NC(=O)[C@@H](Cc2ccc(O)cc2)NC(=O)CSC[C@@H](C(N)=O)NC(=O)[C@H]([C@@H](C)O)NC(=O)[C@H](CCCNC(=N)N)NC(=O)[C@H](CO)NC(=O)[C@H](CC(C)C)NC(=O)[C@H](C(C)C)NC(=O)[C@H](Cc2c[nH]c3ccccc23)NC(=O)[C@H]([C@@H](C)O)NC(=O)[C@H](CC(=O)O)NC(=O)[C@H]([C@@H](C)O)NC1=O [3C] ({CH2CO}-[dY]VWLTDTWVLSRTC-NH2; thioether N-14)
binding to KDM4A [3]: almost no detectable binding | Kd [4]: 0.27 nM | dissociative half-life t1/2 ([4]; BLI, C-terminal biotin immobilisation): 68 min | binding to denatured tPHD2 [5]: abolished

DYVWL T DT W VL SRTCGSGSGSZ (sidechain bridge or staple) [3CBt]
capture of recombinant full length PHD1 [6]: able to capture | capture of endogenous PHD2 from Hep3B cell lysates ([7]; hypoxic (1% O2) Hep3B cells, western blot, 3CBt 13 µM): could be captured | recovery of recombinant full-length PHD2 ([7]; protein 10 µM, 3CBt 26 µM, Coomassie SDS-PAGE): recovered in a 3CBt-dependent manner | recovery of isolated recombinant tPHD2 ([7]; streptavidin magnetic beads, Coomassie SDS-PAGE, tPHD2 100 nM, 3CBt 520 nM): High levels of tPHD2 recovery | co-purification of HIF1-α and PHDs at endogenous levels [8]: could co-purify HIF1-α and PHDs at endogenous levels | capture of endogenous PHD3 from Hep3B cell lysates ([9]; hypoxic conditions, western blot): able to affinity purify | capture of recombinant full length PHD3 ([9]; protein 10 µM, Coomassie SDS-PAGE): able to capture
